Assay [1] addresses T1, GABA-A receptor; anion channel (Rattus norvegicus) (UniProt O09028+P15431+P18506+P18508+P19969+P20236+P23574+P23576+P28471+P28473+P30191+P62813+P63079+P63138+Q91ZM7+Q9ES14). Nature of the assay: Maximal binding constant (Bmax) determined in Scatchard analysis of 35[S]-TBPS binding. It counts as protein-complex assay. The gist of the method:
(§1)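 Scatchard analysis of [35S]-TBPS binding to rat brain membranes, with compounds dissolved in DMSO at a final assay concentration of 0.25%. Run in triplicate with triplicate determinations per point. Kd and Bmax were taken from linear regression of Scatchard-transformed data. TBPS alone vs TBPS plus test compound was compared by Student's t test.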

Assay [2] has as its target T1, GABA-A receptor; anion channel (Rattus norvegicus). As to the kind of experiment: (§2) Percent response with 1 uM GABA relative to current produced by 1 uM GABA alone in rat hippocampal cells. Format: functional, cell-based. To be noted: Hippocampus. The gist of the method: (§3)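 Whole-cell patch clamp on rat hippocampal cells. Current with 1 μM GABA plus 1 μM compound is expressed as percent of the current from 1 μM GABA alone.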

Assay [3] addresses GABA-A receptor; anion channel. As to the kind of experiment: Inhibition of GABA-A receptor by displacement of 35[S]-TBPS. It counts as protein-complex assay, Rattus norvegicus. The gist of the method: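 [35S]-TBPS displacement on rat brain membranes, with compounds dissolved in DMSO at a final assay concentration of 0.25%. IC50 was obtained by logistic analysis.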
In assay [4] the target is T1, GABA-A receptor; anion channel (Rattus norvegicus). Nature of the assay: Percent response without GABA relative to current produced by 1 uM GABA alone in rat hippocampal cells (gated current). It counts as functional, cell-based. The settings on record: Hippocampus. The essentials:
(§4)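 Whole-cell patch clamp on rat hippocampal cells. Current gated by 10 μM compound without GABA is expressed as percent of the current evoked by 1 μM GABA on the same cell.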

For assay [5], the target named is Gamma-aminobutyric acid receptor subunit gamma-1 (Rattus norvegicus) (UniProt P23574). The assay is described as §2. Format: functional, cell-based. The settings on record: Hippocampus. The gist of the method: as §3
The target is the same in assay [6]. As to the kind of experiment: Percent response without GABA relative to current produced by 1 uM GABA alone in rat hippocampal cells (No response). Format: functional, cell-based. To be noted: Hippocampus. The essentials: as §4
The target of assay [7] is GABA-A receptor; anion channel. As to the kind of experiment: Dissociation constant (Kd) determined in Scatchard analysis of 35[S]-TBPS binding. Format: protein-complex assay, Rattus norvegicus. The gist of the method: as §1

Here are results for seven molecules from ChEMBL document CHEMBL1126987, “Modulation of GABAA receptor function by benz[e]indenes and phenanthrenes” (J Med Chem, 1993).

Activity calls are given as the source filed them. The rule behind the calls is not given here.

Chain of Gamma-aminobutyric acid receptor subunit gamma-1 (Rattus norvegicus) (P23574 whole entry): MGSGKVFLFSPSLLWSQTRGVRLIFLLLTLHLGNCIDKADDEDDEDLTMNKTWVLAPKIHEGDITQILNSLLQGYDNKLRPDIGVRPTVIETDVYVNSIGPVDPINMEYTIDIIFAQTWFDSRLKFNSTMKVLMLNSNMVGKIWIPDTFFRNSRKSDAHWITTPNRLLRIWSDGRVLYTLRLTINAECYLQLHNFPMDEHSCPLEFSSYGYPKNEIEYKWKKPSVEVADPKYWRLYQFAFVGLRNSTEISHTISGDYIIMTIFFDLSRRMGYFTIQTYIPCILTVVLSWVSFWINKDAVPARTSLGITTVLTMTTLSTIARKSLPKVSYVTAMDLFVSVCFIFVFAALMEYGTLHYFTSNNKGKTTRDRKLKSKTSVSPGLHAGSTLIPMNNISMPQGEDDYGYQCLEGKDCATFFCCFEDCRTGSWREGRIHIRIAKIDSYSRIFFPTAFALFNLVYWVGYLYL

Usually IC50 stands for the point on the concentration scale where inhibition reaches its midpoint. As to `CC(=O)[C@H]1CCC2C3CC[C@@H](CCO)CC3CC[C@@]21C` (some centres not stated), in assay [1], the Bmax (pM (mg of protein)-1) worked out at 1.04. The molecule further gave a Response in assay [2] of 489%. For the same molecule, the IC50 in assay [3] is 5.82 µM.

For the molecule `C[C@]12CCC3C[C@H](CCO)CCC3C1CCC2=O` (some centres not stated), the Response in assay [2] was found to be 127%. This molecule displayed a half-maximal inhibitory concentration (IC50) in assay [3] of 44.1 µM.

As for `C[C@]1(CC#N)CCC2C(CC[C@H]3C[C@H](O)CC[C@]23C)C1` (some centres not stated), the Response in assay [2] worked out at 106%. In addition, in assay [4], the Activity was determined as 8. In assay [3], the half-inhibitory concentration (IC50) is 3.27 µM.

Regarding `C[C@]12CCC3C[C@H](CCO)CCC3C1CC[C@@H]2C#N` (some centres not stated), in assay [5], the Response worked out at 346%. Also, the result in assay [6] was inactive. This molecule also came in with an IC50 in assay [3] of 4.5 µM.

With `CC(=O)C[C@@]1(C)CCC2C(CC[C@H]3C[C@H](O)CC[C@]23C)C1` (some centres not stated), the Bmax (pM (mg of protein)-1) in assay [1] turned out to be 1.15. The Response in assay [2] was 113%. Further, in assay [4], the Activity amounted to 1. In assay [3], the concentration for half-maximal inhibition (IC50) was 3.98 µM.

By Kd is commonly meant the constant that tells how readily two partners part at equilibrium. Higher therefore signals weaker binding. In assay [1], `CC(=O)C1CC[C@H]2[C@@H]3CC[C@H]4C[C@H](O)CC[C@]4(C)[C@H]3CC[C@]12C` (some centres not stated) came in with a Bmax (pM (mg of protein)-1) of 1.22. The molecule further had a Response in assay [2] of 195%. In assay [7], this molecule returned a Kd below 0.08 µM. For the same molecule, the Activity in assay [4] was determined as 30. Also, the IC50 in assay [3] stood at 0.18 µM.

In turn, `CC(=O)[C@@]1(C)CCC2C(CC[C@H]3C[C@H](O)CC[C@]23C)C1` (some centres not stated) registered a Response in assay [2] of 108%. This molecule displayed a 50% inhibitory concentration (IC50) in assay [3] of 7.06 µM.
